TNF death inh: inhibitors of TNF-alpha triggered necroptosis, primary screen, cell-based, Jurkat FADD-/-, single concentration | Jurkat FADD-/- TNF necroptosis rescue, ATP luminescence, 24 h; 0 = TNF only, 100 = no-TNF cells | activation (protection from cell death), % at 10 µM | AID 463075, 2010 | 220,000 tested, 0.068% active;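 active = activation, meaning protection from cell death, of at least 50% relative to plate controls; inactive = activation below 50%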;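 note: necroptosis triggered by 40 ng/mL TNF-alpha added together with compound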
Dynein cargo inh: inhibitors of GR-EGFP nuclear translocation, primary screen, dynein cargo transport inhibitor project, imaging, high-content, 3617.4 mouse cells; 220,000 tested, 0.47% active; test concentration mostly 20 µM; stimulated with dexamethasone, 1 µM; stronger effect = lower value; AID 1381, 2008; z-score, hits read low;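 active = plate z-score of nuclear minus cytoplasmic receptor signal below a set negative limit, without overly bright fluorescence or cell loss, cut at about -3.5 in these data, passing the limit was not always enough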;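 note: z-score of nuclear minus cytoplasmic ring GR-EGFP intensity difference per well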
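Buffer or medium: Induction medium lacking tetracycline, stripped serum | Also added: Dexamethasone agonist, 1.0 µM final, for 30 min | Timing: 48 h induction, 1 h compound, 30 min dex at 37 °C | Detection: Formaldehyde fixation, Hoechst nuclear stain, 10x automated fluorescence imaging | Measure: Nuclear versus cytoplasmic GR-EGFP signal, averaged per well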
Autophagy mod: autophagy modulators in MEF cells, primary screen, imaging, high-content, MEF GFP-LC3. 190,000 tested, 0.98% active. MEF GFP-LC3 puncta imaging; test concentration mostly 10 µM. calls only at 10 µM (by protocol);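 active = percentage of spot-positive cells more than 3 SD above its plate mean, without a fluorescence outlier flag or 80% toxicity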
L929 necroptosis: inhibitors of zVAD-triggered necroptosis, primary screen, L929 cells. 220,000 tested, 0.38% active. AID 1377, 2008. viability rescue, % at 10 µM. L929 zVAD necroptosis rescue, ATP luminescence, 24 h; with zVAD 60 µM;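 active = activation, scaled between plate controls, above about 75%, limit read from the data; inactive = activation under that limit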
HSV augment: enhancers of HSV replication in host cells, fold increase, host cell viability | AID 1956, 2009 | maximum fold increase | 220,000 tested, 0.005% active | HSV replication augmentation in cells; in the data active = maximum fold increase above about 1.5; tested in PC3 cells
Furin inhibitor: human furin inhibitors, primary screen, biochemical, fluorescence intensity | P09958 | purified furin, fluorogenic substrate cleavage | inhibition, % at 20 µM or 30 µM | 220,000 tested, 0.061% active | AID 463115, 2010; in the data active = inhibition above about 25%
Target sequence (P09958 108-714 limits assumed): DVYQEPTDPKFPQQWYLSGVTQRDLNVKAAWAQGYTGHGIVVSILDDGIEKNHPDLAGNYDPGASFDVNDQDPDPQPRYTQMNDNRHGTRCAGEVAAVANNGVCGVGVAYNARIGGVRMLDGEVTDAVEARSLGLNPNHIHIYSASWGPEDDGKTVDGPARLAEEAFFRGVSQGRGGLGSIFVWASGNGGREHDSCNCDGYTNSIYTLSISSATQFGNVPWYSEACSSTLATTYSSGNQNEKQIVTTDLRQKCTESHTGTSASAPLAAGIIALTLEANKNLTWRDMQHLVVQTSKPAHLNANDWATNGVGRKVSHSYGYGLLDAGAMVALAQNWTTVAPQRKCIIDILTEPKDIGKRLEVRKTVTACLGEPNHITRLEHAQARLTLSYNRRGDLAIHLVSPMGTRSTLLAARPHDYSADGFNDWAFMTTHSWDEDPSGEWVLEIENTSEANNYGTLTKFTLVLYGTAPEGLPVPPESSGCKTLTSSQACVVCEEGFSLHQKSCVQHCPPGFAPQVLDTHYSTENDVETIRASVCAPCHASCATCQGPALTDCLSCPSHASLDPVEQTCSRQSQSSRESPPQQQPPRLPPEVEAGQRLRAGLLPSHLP
A number is an active result; . = inactive; ? = inconclusive; / = no result shown; + = active, no number. A selection: hits, their analogues and other compounds. The true share with any hit is near 1.8%.

SMILES | TNF death inh | Dynein cargo inh | Autophagy mod | L929 necroptosis | HSV augment | Furin inhibitor
Cc1nc2ccccc2n1-c1nc(-c2ccco2)cc(C(F)(F)F)n1 | . | . | + | . | . | .
O=C(Cn1cnc2sc(-c3ccccc3)cc2c1=O)NCc1ccccc1 | . | . | + | . | . | .
Cn1nnnc1SCC(=O)Nc1cc(C(C)(C)C)nn1-c1ccccc1 | . | . | . | . | . | .
CC(Sc1nc(C(C)(C)C)cc(-c2ccccc2)c1C#N)C(=O)Nc1ccccc1 (stereo not given) | . | . | . | . | . | .
CC(C)c1ccc(N2C(=O)CC(Sc3ncn[nH]3)C2=O)cc1 (stereo not given) | . | . | . | . | . | .
Cc1cc(NC(=O)/C(C#N)=C/c2ccc(-c3ccc(SC(F)F)cc3)o2)n(-c2ccccc2)n1 | . | . | + | . | / | .
COc1cc(N2CCCC2)c(OC)cc1/C=C(/C#N)c1cccc(F)c1 | . | . | + | . | ? | .
CCCCC(=O)c1ccc(O)cc1O | . | . | + | . | . | .
CN1CCc2c(sc3nc(SCC(=O)N4CCOCC4)nc(N)c23)C1 | . | . | + | . | . | .
c1ccc(-c2cn3nc(-c4ccccc4)c(-c4ccccc4)nc3n2)cc1 | . | . | + | . | . | .
Cc1nc2cc(NCc3cc([N+](=O)[O-])ccc3O)ccc2n1Cc1ccccc1 | . | . | . | . | . | .
CC(C)CC(=O)Nc1nnc(SCC(=O)NCc2ccc3c(c2)OCO3)s1 | . | . | . | . | . | .
O=C(/C=C1\C(=O)Nc2ccccc21)/C=C1\C(=O)Nc2ccccc21 | . | -4.4 | / | . | . | .
COc1cccc(C(=O)/C=C/Nc2cc(C)ccc2O)c1 | . | . | + | . | . | .
Cc1ccc(C(=O)N/C(=C\c2ccc(-c3cccc([N+](=O)[O-])c3)o2)C(=O)NC(C)(C)C)cc1 | . | . | . | . | . | .
CCc1sc2nc(SCC(=O)Nc3cc(C)on3)n(-c3cccc(OC)c3)c(=O)c2c1C | . | . | + | . | . | .
O=C(C(=C1NCCN1)n1cncn1)c1ccccc1 | . | . | + | / | . | .
COc1ccccc1OCC(O)Cn1c(=N)n(CCN2CCCCC2)c2ccccc21 (stereo not given) | . | . | + | . | . | .
COc1ccccc1C(=O)NC(C)C(c1cccs1)N1CCOCC1 (stereo not given) | . | . | . | . | . | 30.9
CCOC(=O)c1ccccc1Nc1cn(C(C)=O)c2ccccc12 | . | . | + | . | . | .
COc1cc(-c2nn3c(-c4ccccc4)nnc3s2)cc(OC)c1OC | . | . | + | . | . | .
Cc1c(C(=O)NCC2COc3ccccc3O2)oc2ccc(S(=O)(=O)N3CCOCC3)cc12 (stereo not given) | . | . | . | . | / | .
CCOC(=O)c1ccc(NC(=O)CSC(=S)N2CCOCC2)cc1 | . | . | + | . | . | .
CCOC(=O)C(=O)Nc1cc(C)on1 | . | . | . | . | . | .
CCc1nnc(NC(=O)CSc2nnc(CNc3cccc(Cl)c3)n2CC)s1 | . | . | . | . | . | .
SMILES | TNF death inh | Dynein cargo inh | Autophagy mod | L929 necroptosis | HSV augment | Furin inhibitor
CCN1/C(=C/C(C)=O)Sc2ccc(OC)cc21 | . | . | . | . | . | .
CC(=O)n1cc(Nc2ccccc2C(=O)O)c2ccccc21 | . | . | . | . | . | .
c1ccc2c(NCCCN3CCOCC3)c3ccccc3nc2c1 | . | . | + | . | . | .
N=c1n(CCN2CCCCC2)c2ccccc2n1CC(O)c1ccc(Cl)c(Cl)c1 (stereo not given) | . | . | + | . | . | .
O=C(/C=C(\c1ccccc1)n1cncn1)c1ccccc1 | . | . | . | / | . | .
Cc1ccc(Nc2c(-c3ccc(N4CCOCC4)cc3)nc3ncccn23)cc1 | . | . | + | / | / | .
CN(Cc1cccs1)C(=O)Cn1cnc2ccccc2c1=O | . | . | + | . | . | .
CCN1C(=O)CC(C(=O)OC)=C1C | . | . | . | . | . | .
CCOc1ccc(/C=C/C(O)=C2/C(=O)NC3(C)CC2c2ccccc2O3)cc1OC (stereo not given) | . | . | + | . | . | .
COc1ccc(OC)c(NC(=O)NCCc2cccc(Cl)c2)c1 | . | . | . | . | . | .
CCOC(=O)c1sc(NC(=O)CSc2nc3c(cc2C#N)CCCCCC3)c(C#N)c1C | . | . | + | . | / | .
Cc1ccc(S(=O)(=O)Nc2ccccc2-c2ccccc2)cc1 | . | . | + | . | . | .
COC(=O)c1ccc(NC2(C#N)C(=O)Nc3ccccc32)cc1 (stereo not given) | . | . | . | . | . | 31.4
CCOC(=O)C1=C(O)/C(=C/c2cn(CC(=O)NCC3CCCO3)c3ccccc23)SC1=Nc1ccc(C)cc1 (stereo not given) | . | . | + | . | . | .
Cc1cccc(NC(=O)CSc2nc(C)c(Cc3ccccc3)c(=O)[nH]2)c1C | . | . | . | . | . | .
Cc1cccc(N=c2c([N+](=O)[O-])nn(-c3ccc(Cl)cc3)n2O)c1 | . | . | . | . | . | .
CCCCNS(=O)(=O)/C=C/c1ccccc1 | . | . | + | . | . | .
CCc1ccc(C(=O)/C=C/NCc2ccc(F)cc2)cc1 | . | . | . | . | 1.5 | .
CC(C)C(NC(=O)C12CC3CC(CC(C3)C1)C2)C(=O)N/N=C/C1=C(N2CCOCC2)C(=C\c2ccc([N+](=O)[O-])cc2)/CC1 (stereo not given) | . | . | + | . | . | .
COc1ccc2o/c(=N\O)c(C(=O)Nc3ccccc3OC)cc2c1 | . | -4.2 | . | . | . | .
C=CCn1c(SCC(=O)N2CCOCC2)nc2sc3c(c2c1=O)CCCC3 | . | . | + | . | . | .

High-throughput results as filed in PubChem.
